In ChEMBL document CHEMBL2375276, “Antibacterial oxazolidinone analogues having a N-hydroxyacetyl-substituted seven-membered [1,2,5]triazepane or [1,2,5]oxadiazepane C-ring unit” (Eur J Med Chem, 2013):
Values after ≈ are worked out from the molar mass of the structure shown.

Legend:
Format in all cases: functional
Moraxella catarrhalis [1] = test: Antibacterial activity against Moraxella catarrhalis SR26840 clinical isolate assessed as growth inhibition by CLSI broth microdilution method
Outline: (§1)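 MIC by CLSI broth microdilution in cation-adjusted Mueller-Hinton broth; S. pneumoniae medium supplemented with 5% lysed horse blood.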

Staphylococcus aureus [2] = test: Antibacterial activity against Staphylococcus aureus Smith assessed as growth inhibition by CLSI broth microdilution method; outline: as §1
Haemophilus influenzae [3] = test: Antibacterial activity against Haemophilus influenzae SR27914 clinical isolate assessed as growth inhibition by CLSI broth microdilution method
Outline: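 MIC by CLSI broth microdilution using Haemophilus test medium.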

Streptococcus pneumoniae [4] = test: Antibacterial activity against Streptococcus pneumoniae SR26207 clinical isolate assessed as growth inhibition by CLSI broth microdilution method; outline: as §1
Enterococcus faecium [5] = test: Antibacterial activity against Enterococcus faecium SR7940 clinical isolate assessed as growth inhibition by CLSI broth microdilution method; outline: as §1
Staphylococcus aureus [6] = test: Antibacterial activity against linezolid-resistant Staphylococcus aureus NRS271 assessed as growth inhibition by CLSI broth microdilution method
Outline: (§2)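 MIC by CLSI broth microdilution in cation-adjusted Mueller-Hinton broth. Lowest concentration inhibiting growth taken as MIC.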

Staphylococcus aureus [7] = test: Antibacterial activity against Staphylococcus aureus SR20549 clinical isolate assessed as growth inhibition by CLSI broth microdilution method; outline: as §1
Enterococcus faecalis [8] = test: Antibacterial activity against Enterococcus faecalis SR1004 clinical isolate assessed as growth inhibition by CLSI broth microdilution method; outline: as §1
Streptococcus pneumoniae [9] = test: Ratio of eperezolid MIC to compound MIC for Streptococcus pneumoniae SR26207 clinical isolate
Enterococcus faecalis [10] = test: Ratio of eperezolid MIC to compound MIC for Enterococcus faecalis SR1004 clinical isolate
Enterococcus faecalis [11] = test: Ratio of linezolid MIC to compound MIC for Enterococcus faecalis SR1004 clinical isolate
Enterococcus faecium [12] = test: Ratio of linezolid MIC to compound MIC for Enterococcus faecium SR7940 clinical isolate
Staphylococcus aureus [13] = test: Antibacterial activity against methicillin-resistant Staphylococcus aureus SR3637 infected in JCL/ICR mouse systemic infection model assessed as mortality administered as iv measured over 7 days; conditions: 168 h
Outline: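 Five-week-old male JCL/ICR mice (20–25 g), five per group. Infected intraperitoneally with 0.5 or 1.0 mL bacterial suspension (about 100× LD50). Intravenous dosing 1 h post-infection. Mortality followed 7 days; ED50 with 95% confidence limits by logit method.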

Staphylococcus aureus [14] = test: Ratio of eperezolid MIC to compound MIC for Staphylococcus aureus SR20549 clinical isolate
Moraxella catarrhalis [15] = test: Ratio of linezolid MIC to compound MIC for Moraxella catarrhalis SR26840 clinical isolate
Staphylococcus aureus [16] = test: Ratio of eperezolid MIC to compound MIC for Staphylococcus aureus Smith
Staphylococcus aureus [17] = test: Ratio of linezolid MIC to compound MIC for Staphylococcus aureus Smith
Staphylococcus aureus [18] = test: Antibacterial activity against methicillin-resistant Staphylococcus aureus SR3637 assessed as growth inhibition by CLSI broth microdilution method; outline: as §2
Moraxella catarrhalis [19] = test: Ratio of eperezolid MIC to compound MIC for Moraxella catarrhalis SR26840 clinical isolate
Enterococcus faecium [20] = test: Ratio of eperezolid MIC to compound MIC for Enterococcus faecium SR7940 clinical isolate
Haemophilus influenzae [21] = test: Ratio of eperezolid MIC to compound MIC for Haemophilus influenzae SR27914 clinical isolate
Staphylococcus aureus [22] = test: Antibacterial activity against methicillin-resistant Staphylococcus aureus SR3637 infected in JCL/ICR mouse systemic infection model assessed as mortality administered as po measured over 7 days; conditions: 168 h
Outline: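 Five-week-old male JCL/ICR mice (20–25 g), five per group. Infected intraperitoneally with 0.5 or 1.0 mL bacterial suspension (about 100× LD50). Oral dosing 1 h post-infection. Mortality followed 7 days; ED50 with 95% confidence limits by logit method.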

Streptococcus pneumoniae [23] = test: Ratio of linezolid MIC to compound MIC for Streptococcus pneumoniae SR26207 clinical isolate
Staphylococcus aureus [24] = test: Ratio of linezolid MIC to compound MIC for Staphylococcus aureus SR20549 clinical isolate
Haemophilus influenzae [25] = test: Ratio of linezolid MIC to compound MIC for Haemophilus influenzae SR27914 clinical isolate

Row | SMILES | MIC (Moraxella catarrhalis [1]) | MIC (Staphylococcus aureus [2]) | MIC (Haemophilus influenzae [3]) | MIC (Streptococcus pneumoniae [4]) | MIC (Enterococcus faecium [5]) | MIC (Staphylococcus aureus [6]) | MIC (Staphylococcus aureus [7]) | MIC (Enterococcus faecalis [8]) | Ratio (Streptococcus pneumoniae [9]) | Ratio (Enterococcus faecalis [10]) | Ratio (Enterococcus faecalis [11]) | Ratio (Enterococcus faecium [12]) | Ratio (Staphylococcus aureus [14]) | Ratio (Moraxella catarrhalis [15]) | Ratio (Staphylococcus aureus [16]) | Ratio (Staphylococcus aureus [17]) | Ratio (Moraxella catarrhalis [19]) | Ratio (Enterococcus faecium [20]) | Ratio (Haemophilus influenzae [21]) | Ratio (Streptococcus pneumoniae [23]) | other results
1 | CC(=O)NC[C@H]1CN(c2cc(F)c(N3CCON(C(=O)CO)CC3)c(F)c2)C(=O)O1 | 8 µg/mL (≈ 18.7 µM) | 2 µg/mL (≈ 4.67 µM) | 16 µg/mL (≈ 37.3 µM) | 1 µg/mL (≈ 2.33 µM) | 2 µg/mL (≈ 4.67 µM) | 32 µg/mL (≈ 74.7 µM) | 2 µg/mL (≈ 4.67 µM) | 4 µg/mL (≈ 9.34 µM) | – | – | – | – | – | – | – | – | – | – | – | – | –
2 | CC(=O)NC[C@H]1CN(c2cc(F)c(N3CCNOCC3)c(F)c2)C(=O)O1 | 4 µg/mL (≈ 10.8 µM) | 1 µg/mL (≈ 2.7 µM) | 16 µg/mL (≈ 43.2 µM) | 0.25 µg/mL (≈ 0.675 µM) | 1 µg/mL (≈ 2.7 µM) | 16 µg/mL (≈ 43.2 µM) | 1 µg/mL (≈ 2.7 µM) | 2 µg/mL (≈ 5.4 µM) | – | – | – | – | – | – | – | – | – | – | – | – | –
3 | CC(=S)NC[C@H]1CN(c2ccc(N3CCNN(C(=O)CO)CC3)c(F)c2)C(=O)O1 | 1 µg/mL (≈ 2.35 µM) | 0.25 µg/mL (≈ 0.588 µM) | 2 µg/mL (≈ 4.7 µM) | ≤ 0.063 µg/mL | 0.5 µg/mL (≈ 1.18 µM) | 8 µg/mL (≈ 18.8 µM) | 0.5 µg/mL (≈ 1.18 µM) | 0.5 µg/mL (≈ 1.18 µM) | 4 | 4 | 4 | 4 | 4 | 4 | 4 | 4 | 4 | 4 | 4 | 4 | ED50 (Staphylococcus aureus [13]): 2.95 mg/kg; MIC (Staphylococcus aureus [18]): 0.25 µg/mL (≈ 0.588 µM); ED50 (Staphylococcus aureus [22]): > 10 mg/kg; Ratio (Staphylococcus aureus [24]): 4; Ratio (Haemophilus influenzae [25]): 4
4 | CC(=S)NC[C@H]1CN(c2cc(F)c(N3CCNN(C(=O)CO)CC3)c(F)c2)C(=O)O1 | 0.5 µg/mL (≈ 1.13 µM) | 0.25 µg/mL (≈ 0.564 µM) | 2 µg/mL (≈ 4.51 µM) | 0.063 µg/mL (≈ 0.142 µM) | 0.125 µg/mL (≈ 0.282 µM) | 1 µg/mL (≈ 2.25 µM) | 0.125 µg/mL (≈ 0.282 µM) | 0.25 µg/mL (≈ 0.564 µM) | 4 | 4 | 4 | 4 | 4 | 4 | 4 | 4 | 4 | 4 | 4 | 4 | ED50 (Staphylococcus aureus [13]): 2.95 mg/kg; MIC (Staphylococcus aureus [18]): 0.125 µg/mL (≈ 0.282 µM); ED50 (Staphylococcus aureus [22]): 9.83 mg/kg; Ratio (Staphylococcus aureus [24]): 4; Ratio (Haemophilus influenzae [25]): 4
5 | CC(=S)NC[C@H]1CN(c2cc(F)c(N3CCON(C(=O)CO)CC3)c(F)c2)C(=O)O1 | 1 µg/mL (≈ 2.25 µM) | 0.25 µg/mL (≈ 0.562 µM) | 4 µg/mL (≈ 9 µM) | 0.063 µg/mL (≈ 0.142 µM) | 0.25 µg/mL (≈ 0.562 µM) | 2 µg/mL (≈ 4.5 µM) | 0.125 µg/mL (≈ 0.281 µM) | 0.25 µg/mL (≈ 0.562 µM) | 4 | 4 | 4 | 4 | 4 | 4 | 4 | 4 | 4 | 4 | 4 | 4 | Ratio (Staphylococcus aureus [24]): 4; Ratio (Haemophilus influenzae [25]): 4
6 | CC(=S)NC[C@H]1CN(c2cc(F)c(N3CCNOCC3)c(F)c2)C(=O)O1 | 1 µg/mL (≈ 2.59 µM) | 0.25 µg/mL (≈ 0.647 µM) | 2 µg/mL (≈ 5.18 µM) | 0.063 µg/mL (≈ 0.163 µM) | 0.125 µg/mL (≈ 0.323 µM) | 4 µg/mL (≈ 10.4 µM) | 0.25 µg/mL (≈ 0.647 µM) | 0.25 µg/mL (≈ 0.647 µM) | – | – | – | – | – | – | – | – | – | – | – | – | –
7 | COC(=S)NC[C@H]1CN(c2cc(F)c(N3CCON(C(=O)CO)CC3)c(F)c2)C(=O)O1 | 1 µg/mL (≈ 2.17 µM) | 0.25 µg/mL (≈ 0.543 µM) | 4 µg/mL (≈ 8.69 µM) | 0.125 µg/mL (≈ 0.271 µM) | 0.25 µg/mL (≈ 0.543 µM) | 2 µg/mL (≈ 4.34 µM) | 0.25 µg/mL (≈ 0.543 µM) | 0.5 µg/mL (≈ 1.09 µM) | 4 | 4 | 4 | 4 | 4 | 4 | 4 | 4 | 4 | 4 | 4 | 4 | Ratio (Staphylococcus aureus [24]): 4; Ratio (Haemophilus influenzae [25]): 4
8 | COC(=S)NC[C@H]1CN(c2cc(F)c(N3CCNOCC3)c(F)c2)C(=O)O1 | 1 µg/mL (≈ 2.48 µM) | 0.5 µg/mL (≈ 1.24 µM) | 8 µg/mL (≈ 19.9 µM) | 0.125 µg/mL (≈ 0.311 µM) | 0.25 µg/mL (≈ 0.621 µM) | 4 µg/mL (≈ 9.94 µM) | 0.25 µg/mL (≈ 0.621 µM) | 0.5 µg/mL (≈ 1.24 µM) | – | – | – | – | – | – | – | – | – | – | – | – | –
9 | O=C(CO)N1CCN(c2ccc(N3C[C@H](Cn4ccnn4)OC3=O)cc2F)CCN1 | 8 µg/mL (≈ 19.1 µM) | 4 µg/mL (≈ 9.54 µM) | 16 µg/mL (≈ 38.1 µM) | 1 µg/mL (≈ 2.38 µM) | 4 µg/mL (≈ 9.54 µM) | 64 µg/mL (≈ 153 µM) | 2 µg/mL (≈ 4.77 µM) | 4 µg/mL (≈ 9.54 µM) | – | – | – | – | – | – | – | – | – | – | – | – | ED50 (Staphylococcus aureus [13]): 0.77 mg/kg
